Screening results from PubChem.
Tb MetRS inh: blocks T. brucei methionyl-tRNA synthetase activity | purified T. brucei MetRS, ATP depletion, Kinase-Glo luminescence | inhibition, % at 11.9 µM | hit rate 0.4% among 360,000;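 active = inhibition above a per-plate cutoff of the control wells' mean inhibition plus 3 SD, cut at about 5.5% in these data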;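 note: 0% = DMSO wells median and 100% = median of wells with control inhibitor compound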
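Measured by: Kinase-Glo luciferase luminescence reporting remaining unconsumed ATP. Material: purified T. brucei MetRS enzyme. Doses: 11.9 µM compound single dose, 0.9% DMSO. Medium: HEPES buffer containing pyrophosphatase, BSA, spermine, DTT. Times: 15 min preincubation, 2 h reaction, all 25 °C. Reagent: methionine, ATP and bulk E. coli tRNA.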
Cardio protect: myocardial damage modulation in H9c2 cells; hit rate 0.63% among 360,000; AID 588492; H9c2 cardiomyocytes, H2O2 injury protection, ATPLite, 2 h; protection from H2O2 cell death, % at 20 µM;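 active = compounds giving at least 50% protection of heart cells from peroxide-induced death in the single-dose screen, raw or plate-pattern-corrected value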;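 note: 0% = DMSO wells with peroxide and 100% = DMSO wells without peroxide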
Rin1-Abl PPI inh: human Rin1-Abl interaction inhibition; TR-FRET Rin1/Abl binding, biochemical; inhibition, % at 7.35 µM; hit rate 0.4% among 360,000; P00519+Q13671; in the data active = inhibition above about 5%, passing the limit was not always enough
PKA-R2B activ: PKA-R2B complex activation; P22694+P31323; PKA-R2B holoenzyme dissociation, Cy5-IP20 fluorescence polarization; R2B truncated from residue 108, S112A mutant; 0% DMSO only, 100% 113 µM cGMP; activation, % at 11.4 µM; hit rate 0.079% among 340,000;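 active = activation above a cutoff set at the mean over all compounds plus 3 SD, cut at about 18% in these data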;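 note: higher means more holoenzyme dissociation and a rise in polarization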
Target sequence (P31323 whole entry, looked up, other chains not shown, the tested form may be a part): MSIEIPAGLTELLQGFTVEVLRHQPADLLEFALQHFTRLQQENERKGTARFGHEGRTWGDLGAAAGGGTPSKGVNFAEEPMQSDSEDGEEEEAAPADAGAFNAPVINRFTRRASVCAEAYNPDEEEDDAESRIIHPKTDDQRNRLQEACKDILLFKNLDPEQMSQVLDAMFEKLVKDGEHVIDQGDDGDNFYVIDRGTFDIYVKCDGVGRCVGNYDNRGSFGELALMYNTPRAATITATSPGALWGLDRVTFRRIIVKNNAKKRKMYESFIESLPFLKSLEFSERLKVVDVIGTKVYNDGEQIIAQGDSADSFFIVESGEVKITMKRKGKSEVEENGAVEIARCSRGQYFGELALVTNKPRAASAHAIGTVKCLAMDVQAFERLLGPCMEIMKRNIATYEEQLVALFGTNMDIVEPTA
PKA-R1A activ: activates the PKA-R1A holoenzyme complex; P00514+P68181; PKA-R1A dissociation, Cy5-IP20 fluorescence polarization; scaled: DMSO 0%, 113 µM cGMP 100%; activation, % at 11.4 µM; hit rate 0.083% among 340,000;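 active = percent activation above the mean of all tested compounds plus 3 SD, cut at about 19% in these data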;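 note: higher means more PKAc released from R1A so a rise in polarization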
Starred values were filed as active, the others as inactive. Only some compounds are listed: those with a hit (about 1.5% of all), similar ones and a draw of the others.

Screening CCC(CC)Nc1ccc(C(CC(N)=O)NC(=O)Cc2cccc3ccccc23)cc1[N+](=O)[O-] (stereo unspecified) returned Tb MetRS inh 0, Cardio protect 4, Rin1-Abl PPI inh 4, PKA-R2B activ -7 and PKA-R1A activ -1.
Screening O=C(Nc1ccc(N2CCOCC2)c(Cl)c1)c1cc2ccccc2o1 returned Tb MetRS inh 0, Cardio protect 4, Rin1-Abl PPI inh -3, PKA-R2B activ -2 and PKA-R1A activ -9.
`COc1ccccc1NC(=O)c1cc2c(CO)cnc(C)c2oc1=Nc1ccc(OC)c(OC)c1` gave Tb MetRS inh 0, Cardio protect 21, Rin1-Abl PPI inh 0, PKA-R2B activ -10 and PKA-R1A activ -9.
COc1ccc(OC)c(/C=N/NC(=O)CCc2ccc(O)c(O)c2)c1 was read as Tb MetRS inh 1, Cardio protect 51*, Rin1-Abl PPI inh -4, PKA-R2B activ -5 and PKA-R1A activ 4.
Screening COc1cccc2cc(-c3nc(-c4cccs4)cs3)c(=O)oc12 returned Tb MetRS inh 2, Cardio protect 87*, Rin1-Abl PPI inh -2, PKA-R2B activ 4 and PKA-R1A activ 4.
`NC(=O)c1nsc(C(=O)N(c2cccc(F)c2)C(C(=O)NC2CCCC2)c2ccc(O)cc2)c1N` (stereo unspecified) gave Tb MetRS inh -1, Cardio protect 20, Rin1-Abl PPI inh 2, PKA-R2B activ -1 and PKA-R1A activ -1.
`Cc1ccc(C(C(=O)NCc2ccccc2)N(Cc2ccco2)C(=O)c2snc(C(N)=O)c2N)o1` (stereo unspecified) gave Tb MetRS inh 0, Cardio protect 61*, Rin1-Abl PPI inh -1, PKA-R2B activ 7 and PKA-R1A activ -7.
`CC(OC(=O)c1cc2c(ccc3ccccc32)oc1=O)c1nc2ccccc2s1` (stereo unspecified) gave Tb MetRS inh 0, Cardio protect 69*, Rin1-Abl PPI inh -2, PKA-R2B activ -3 and PKA-R1A activ -3.
COc1ccc(CNCc2cc3c(C(C)(C)C)nn(-c4ccccc4)c3[nH]c2=O)cc1 was read as Tb MetRS inh -2, Cardio protect 18, Rin1-Abl PPI inh 0, PKA-R2B activ -9 and PKA-R1A activ -9.
`COc1cccc(NC(=O)CN(C)C(=O)Cn2[nH]c(=O)c3ccccc3c2=O)c1` gave Tb MetRS inh 0, Cardio protect 40, Rin1-Abl PPI inh 2, PKA-R2B activ 6 and PKA-R1A activ 5.
For C/C(=N\NC(=O)c1cccnc1)c1ccc(OC2OCCOC2Oc2ccc(/C(C)=N/NC(=O)c3cccnc3)cc2)cc1 (stereo unspecified) the results were Tb MetRS inh -1, Cardio protect 53*, Rin1-Abl PPI inh 4, PKA-R2B activ -3 and PKA-R1A activ 0.
`COc1ccc2[nH]c(=O)c(CN(c3ccccc3OC)S(=O)(=O)c3ccccc3)cc2c1` gave Tb MetRS inh 0, Cardio protect 68*, Rin1-Abl PPI inh -1, PKA-R2B activ -6 and PKA-R1A activ -12.
`CCc1sc(C(=O)Nc2nc(-c3ccccn3)cs2)cc1C` gave Tb MetRS inh -1, Cardio protect 51*, Rin1-Abl PPI inh 0, PKA-R2B activ -6 and PKA-R1A activ -9.
Screening CCN(C[C@H]1N[C@@](CC)(C(=O)OC)[C@H]2C(=O)N(C)C(=O)[C@@H]12)C(=O)Nc1ccc(C)cc1 returned Tb MetRS inh -2, Cardio protect -3, Rin1-Abl PPI inh -1, PKA-R2B activ 7 and PKA-R1A activ -8.
For Cc1ccc2nc(/C(C#N)=C/c3ccc(O)c(O)c3)[nH]c2c1 the results were Tb MetRS inh 0, Cardio protect 71*, Rin1-Abl PPI inh 0, PKA-R2B activ -13 and PKA-R1A activ 2.
Screening COc1ccc(N(CC(=O)NCCSc2ccccc2)S(=O)(=O)c2ccccc2)c(OC)c1 returned Tb MetRS inh 0, Cardio protect 56*, Rin1-Abl PPI inh 0, PKA-R2B activ -8 and PKA-R1A activ -5.
For c1ccc(N2CCOCC2)c(Nc2nc3ccccc3n3cnnc23)c1 the results were Tb MetRS inh -1, Cardio protect 81*, Rin1-Abl PPI inh -1, PKA-R2B activ -5 and PKA-R1A activ -3.
For Cc1cc(C)n2nc(SCc3nnc(SCc4ccccc4C)s3)nc2n1 the results were Tb MetRS inh 0, Cardio protect -16, Rin1-Abl PPI inh 0, PKA-R2B activ 1 and PKA-R1A activ 1.
O=C(NC(O)C(=O)c1cccs1)c1cccnc1 (stereo unspecified) was read as Tb MetRS inh -1, Cardio protect 83*, Rin1-Abl PPI inh -4, PKA-R2B activ -1 and PKA-R1A activ 0.
CCC1(C)Cc2sc3c(=O)[nH]c(=S)[nH]c3c2CO1 (stereo unspecified) was read as Tb MetRS inh -1, Cardio protect 5, Rin1-Abl PPI inh 5, PKA-R2B activ -7 and PKA-R1A activ 5.
Screening CC(C)(C)OC(=O)NCc1ccc(NC(=O)c2nc[nH]c2C(=O)NCCCCCCNC(=O)c2[nH]cnc2C(=O)Nc2ccc(CNC(=O)OC(C)(C)C)cc2)cc1 returned Tb MetRS inh 0, Cardio protect 51*, Rin1-Abl PPI inh 2, PKA-R2B activ 4 and PKA-R1A activ -4.
`Cc1cc(Br)ccc1SCC(=O)OCC(=O)Nc1ncc(C(F)(F)F)cc1Cl` gave Tb MetRS inh 0, Cardio protect 1, Rin1-Abl PPI inh -3, PKA-R2B activ 4 and PKA-R1A activ -17.
CSc1nc2ccccc2n1CC(=O)Nc1ccccc1 was read as Tb MetRS inh 0, Cardio protect -4, Rin1-Abl PPI inh 0, PKA-R2B activ -6 and PKA-R1A activ -10.
Screening COC(=O)[C@H](Cc1c[nH]c2ccccc12)NC(=O)NCc1ccc(OC)c(OC)c1 returned Tb MetRS inh 0, Cardio protect -4, Rin1-Abl PPI inh -2, PKA-R2B activ 0 and PKA-R1A activ 3.
For Cc1ncc(CO)c2c1Oc1nc(-c3ccccc3)nc(SCC(=O)Nc3cccc(O)c3)c1C2 the results were Tb MetRS inh 1, Cardio protect 63*, Rin1-Abl PPI inh 8, PKA-R2B activ -8 and PKA-R1A activ -16.
`COc1cccc(/C=N/NC(=O)CNC(=O)/C=C\c2ccccc2)c1O` gave Tb MetRS inh 0, Cardio protect 52*, Rin1-Abl PPI inh -4, PKA-R2B activ -4 and PKA-R1A activ -4.
`COc1cc(/C=N\NC(=O)c2cccnc2)ccc1OC(=O)c1ccccc1Cl` gave Tb MetRS inh 1, Cardio protect 55*, Rin1-Abl PPI inh 0, PKA-R2B activ 8 and PKA-R1A activ 1.
`O=c1[nH]c2ccccc2c(O)c1O` gave Tb MetRS inh 0, Cardio protect -1, Rin1-Abl PPI inh 20*, PKA-R2B activ -6 and PKA-R1A activ -2.
CCOC(=O)Cc1csc(NC(=O)CN2CCCCC2)n1 was read as Tb MetRS inh 0, Cardio protect 3, Rin1-Abl PPI inh 0, PKA-R2B activ 1 and PKA-R1A activ 1.
